Assay results as given in ChEMBL document CHEMBL4368869, “'Second-generation' 1,2,3-triazole-based inhibitors of Porphyromonas gingivalis adherence to oral streptococci and biofilm formation” (Medchemcomm, 2019).

Key:
TIGK [1] = test: Cytotoxicity against human TIGK cells assessed as reduction in ATP levels after 18 hrs by CellTiterGlo reagent-based assay; format: cell-based
Method in brief: (§1)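 TIGK cells are seeded at 4000/well and grown 24 h, then exposed 18 h to compound. They are washed three times with PBS and treated with CellTiterGlo substrate, 2 min with shaking plus 10 min static. Total ATP is read by luminescence. Reduction is judged against cells in medium with 0.1% DMSO, p<0.05.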

TIGK [2] = test: Cytotoxicity against human TIGK cells assessed as reduction in ATP levels at 60 uM after 18 hrs by CellTiterGlo reagent-based assay; format: cell-based; method in brief: as §1
TIGK [3] = test: Cytotoxicity against human TIGK cells assessed as increase in LDH release at 5 to 60 uM after 18 hrs by LDH release assay; format: cell-based
Method in brief: (§2)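 Immortalized gingival keratinocytes (TIGK) are seeded at 4000 cells/well, grown 24 h, then exposed 18 h to compound in fresh medium. Supernatant is mixed with LDH substrate for 30 min at room temperature, stopped, and read at OD 490 nm. Kit lysis buffer for 1 h serves as the positive control; medium alone is the negative control. Triplicate samples.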

TIGK [4] = test: Cytotoxicity against human TIGK cells assessed as reduction in ATP levels at 5 to 60 uM after 18 hrs by CellTiterGlo reagent-based assay; format: cell-based; method in brief: as §1
Porphyromonas gingivalis = test: Antibiofilm activity against Porphyromonas gingivalis ATCC 33277 assessed as inhibition of Porphyromonas gingivalis ATCC 33277 adherence to Streptococcus gordonii after 22 hrs by laser scanning confocal microscopic analysis; format: functional, organism-based
Method in brief: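 S. gordonii DL-1, labelled with hexidium iodide and adjusted to OD600 0.8 in PBS, is grown 24 h at 37 °C with shaking under anaerobic conditions on coverslips. Carboxyfluorescein-labelled P. gingivalis (OD600 0.4) is pre-incubated 30 min with compound (final 0–60 μM, 0.1% DMSO) and added, then incubated anaerobically 22 h. After PFA fixation, confocal imaging reads the green/red fluorescence ratio. IC50 is the concentration halving that ratio. Triplicates, three independent experiments.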

TIGK [5] = test: Cytotoxicity against human TIGK cells assessed as increase in LDH release at 5 to 20 uM after 18 hrs by LDH release assay; format: cell-based; method in brief: as §2
TIGK [6] = test: Cytotoxicity against human TIGK cells assessed as reduction in ATP levels at 5 to 20 uM after 18 hrs by CellTiterGlo reagent-based assay; format: cell-based; method in brief: as §1
TIGK [7] = test: Cytotoxicity against human TIGK cells assessed as reduction in ATP levels at 5 to 40 uM after 18 hrs by CellTiterGlo reagent-based assay; format: cell-based; method in brief: as §1
TIGK [8] = test: Cytotoxicity against human TIGK cells assessed as increase in LDH release at 5 to 40 uM after 18 hrs by LDH release assay; format: cell-based; method in brief: as §2

IC50 (Porphyromonas gingivalis)	Compound	other results
Not Active	CCN(CC)c1nc(-c2cn(-c3ccc(-c4nc(-c5ccccc5)c(-c5ccccc5)o4)cc3)nn2)nc(N(CC)CC)n1	–
Not Active	COc1ccc(-c2nc(-c3ccc(-n4cc(-c5nc(Nc6ccc(F)cc6)nc(Nc6ccc(F)cc6)n5)nn4)cc3)oc2-c2ccc(OC)cc2)cc1	–
Not Active	Fc1ccccc1Nc1nc(Nc2ccccc2F)nc(-c2cn(-c3cccc(-c4nc(-c5ccco5)c(-c5ccco5)o4)c3)nn2)n1	–
Not Active	CCN(CC)c1nc(-c2cn(-c3cccc(-c4nc(-c5ccc(F)cc5)c(-c5ccc(F)cc5)o4)c3)nn2)nc(N(CC)CC)n1	–
Not Active	CCN(CC)c1nc(-c2cn(-c3cccc(-c4nc(-c5ccco5)c(-c5ccco5)o4)c3)nn2)nc(N(CC)CC)n1	–
Not Active	Fc1ccc(Nc2nc(Nc3ccc(F)cc3)nc(-c3cn(-c4ccc(-c5nc(-c6ccccc6)c(-c6ccccc6)o5)cc4)nn3)n2)cc1	–
Not Active	CCN(CC)c1nc(-c2cn(-c3ccc(-c4nc(-c5ccco5)c(-c5ccco5)o4)cc3)nn2)nc(N(CC)CC)n1	–
Not Active	Fc1ccccc1Nc1nc(Nc2ccccc2F)nc(-c2cn(-c3ccc(-c4nc(-c5ccco5)c(-c5ccco5)o4)cc3)nn2)n1	–
Not Active	Fc1ccccc1Nc1nc(Nc2ccccc2F)nc(-c2cn(-c3ccc(-c4nc(-c5ccccc5)c(-c5ccccc5)o4)cc3)nn2)n1	–
Not Active	CCN(CC)c1nc(-c2cn(-c3cccc(-c4nc(-c5ccc(OC)cc5)c(-c5ccc(OC)cc5)o4)c3)nn2)nc(N(CC)CC)n1	–

The remaining lines, values behind:

Compound	IC50 (Porphyromonas gingivalis)	other results
Fc1ccc(Nc2nc(Nc3ccc(F)cc3)nc(-c3cn(-c4cccc(-c5nc(-c6ccccc6)c(-c6ccccc6)o5)c4)nn3)n2)cc1	–	Activity (TIGK [1]): Dose-dependent effect; Activity (TIGK [2]): Toxic; Activity (TIGK [3]): Non-Toxic
Fc1ccc(Nc2nc(Nc3ccc(F)cc3)nc(-c3cn(-c4ccccc4-c4nc(-c5ccco5)c(-c5ccco5)o4)nn3)n2)cc1	–	Activity (TIGK [3]): Non-Toxic; Activity (TIGK [4]): Non-Toxic
COc1ccccc1-c1cn(-c2ccc([S+]([O-])Cc3nc(-c4ccccc4)c(-c4ccccc4)o3)cc2)nn1 (stereo unspecified)	Not Active	–
COc1ccc(-c2nc(-c3ccccc3-n3cc(-c4nc(Nc5ccc(F)cc5)nc(Nc5ccc(F)cc5)n4)nn3)oc2-c2ccc(OC)cc2)cc1	Not Active	–
COc1ccc2cc(-c3cn(-c4ccc([S+]([O-])Cc5nc(-c6ccccc6)c(-c6ccccc6)o5)cc4)nn3)ccc2c1 (stereo unspecified)	Not Active	–
Fc1ccccc1Nc1nc(Nc2ccccc2F)nc(-c2cn(-c3ccc(-c4nc(-c5ccc(Cl)cc5)c(-c5ccc(Cl)cc5)o4)cc3)nn2)n1	Not Active	–
[O-][S+](Cc1nc(-c2ccccc2)c(-c2ccccc2)o1)c1ccc(-n2cc(-c3ccccc3C(F)(F)F)nn2)cc1 (stereo unspecified)	Not Active	–
COc1ccc(-c2nc(-c3cccc(-n4cc(-c5nc(Nc6ccc(F)cc6)nc(Nc6ccc(F)cc6)n5)nn4)c3)oc2-c2ccc(OC)cc2)cc1	Not Active	–
[O-][S+](Cc1nc(-c2ccccc2)c(-c2ccccc2)o1)c1ccc(-n2cc(-c3ccc(F)cc3)nn2)cc1 (stereo unspecified)	Not Active	–
COc1ccc2cc(-c3cn(-c4ccc(S(=O)(=O)Cc5nc(-c6ccccc6)c(-c6ccccc6)o5)cc4)nn3)ccc2c1	Not Active	–
Fc1ccc(Nc2nc(Nc3ccc(F)cc3)nc(-c3cn(-c4ccc(-c5nc(-c6ccc(F)cc6)c(-c6ccc(F)cc6)o5)cc4)nn3)n2)cc1	–	Activity (TIGK [5]): Non-Toxic; Activity (TIGK [6]): Non-Toxic
O=S(=O)(Cc1nc(-c2ccccc2)c(-c2ccccc2)o1)c1ccc(-n2cc(-c3cccnc3)nn2)cc1	Not Active	–
CCN(CC)c1nc(-c2cn(-c3ccc(-c4nc(-c5ccc(Cl)cc5)c(-c5ccc(Cl)cc5)o4)cc3)nn2)nc(N(CC)CC)n1	–	Activity (TIGK [7]): Non-Toxic; Activity (TIGK [8]): Non-Toxic
Fc1ccc(Nc2nc(Nc3ccc(F)cc3)nc(-c3cn(-c4cccc(-c5nc(-c6ccc(F)cc6)c(-c6ccc(F)cc6)o5)c4)nn3)n2)cc1	Not Active	–
CCCCCc1ccc(-c2cn(-c3ccc([S+]([O-])Cc4nc(-c5ccccc5)c(-c5ccccc5)o4)cc3)nn2)cc1 (stereo unspecified)	Not Active	–
Fc1ccc(Nc2nc(Nc3ccc(F)cc3)nc(-c3cn(-c4ccccc4-c4nc(-c5ccccc5)c(-c5ccccc5)o4)nn3)n2)cc1	Not Active	–
COc1ccc(-c2nc(-c3cccc(-n4cc(-c5nc(Nc6ccccc6F)nc(Nc6ccccc6F)n5)nn4)c3)oc2-c2ccc(OC)cc2)cc1	Not Active	–
[O-][S+](Cc1nc(-c2ccccc2)c(-c2ccccc2)o1)c1ccc(-n2cc(-c3ccc(Oc4ccccc4)cc3)nn2)cc1 (stereo unspecified)	Not Active	–
[O-][S+](Cc1nc(-c2ccccc2)c(-c2ccccc2)o1)c1ccc(-n2cc(-c3cccnc3)nn2)cc1 (stereo unspecified)	Not Active	–
O=S(=O)(Cc1nc(-c2ccccc2)c(-c2ccccc2)o1)c1ccc(-n2cc(-c3ccccc3C(F)(F)F)nn2)cc1	Not Active	–
[O-][S+](Cc1nc(-c2ccccc2)c(-c2ccccc2)o1)c1ccc(-n2cc(-c3cc(C(F)(F)F)cc(C(F)(F)F)c3)nn2)cc1 (stereo unspecified)	Not Active	–
